# What was measured:
# [1] = system: CHO; experiment: Inhibition of binding of biotinylated chicken galectin-8S to CHO cells at 1 mM by cytofluorometry; assay type: cell-based; conditions: Gallus gallus
# How it was run: (§1)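 Labeled lectin, with or without inhibitor, was incubated with aliquots of cell suspensions from the same passage: human SW480 colon adenocarcinoma cells for Erythrina agglutinin, CHO cells for the galectins. Binding was quantified by cytofluorometry as % positive cells and mean fluorescence intensity. Readings were normalized between a lectin-only control (100%) and a no-lectin background (0%). Runs were done in triplicate across at least three independent series.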
# [2] = target: Galectin-3 (Gallus gallus) (UniProt A4GTP0); experiment: (§2) Inhibition of binding of biotinylated truncated chicken galectin-3 to CHO cells at 2 mM by cytofluorometry; assay type: cell-based; how it was run: as §1
# [3] = system: SW480; experiment: Inhibition of binding of biotinylated Erythrina crista-galli agglutinin to SW480 cells at 0.2 mM by cytofluorometry; assay type: cell-based; how it was run: as §1
# [4] = target: Galectin-3 (Gallus gallus) (UniProt A4GTP0); experiment: (§3) Inhibition of binding of biotinylated chicken galectin-3 to CHO cells at 1 mM by cytofluorometry; assay type: cell-based; how it was run: as §1
# [5] = Inhibition of binding of biotinylated chicken galectin-1A to surface immobilized asialofetuin by solid phase assay; set-up: species or system Gallus gallus
# How it was run: (§4)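 Asialofetuin was adsorbed to microtiter wells at a constant coating amount, and its N-glycans served as ligand. Biotinylated lectin at a lectin-specific concentration was added with inhibitor. IC50 (mM) was normalized to lactose, and potency was expressed relative to free lactose. Assays were run in triplicate across up to five independent series.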
# [6] = Inhibition of binding of biotinylated Viscum album agglutinin to surface immobilized asialofetuin by solid phase assay; how it was run: as §4
# [7] = Inhibition of binding of biotinylated Viscum album agglutinin to surface immobilized asialofetuin by solid phase assay relative to free lactose
# How it was run: (§5)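 Asialofetuin was adsorbed to microtiter wells at a constant coating amount, and its N-glycans served as ligand. Biotinylated lectin at a lectin-specific concentration was added with inhibitor. Assays were run in triplicate across up to five independent series.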
# [8] = target: T1, Galectin-3 (Gallus gallus, UniProt A4GTP0); experiment: Inhibition of binding of biotinylated truncated chicken galectin-3 to surface immobilized asialofetuin by solid phase assay; how it was run: as §5
# T1 sequence (A4GTP0 whole entry): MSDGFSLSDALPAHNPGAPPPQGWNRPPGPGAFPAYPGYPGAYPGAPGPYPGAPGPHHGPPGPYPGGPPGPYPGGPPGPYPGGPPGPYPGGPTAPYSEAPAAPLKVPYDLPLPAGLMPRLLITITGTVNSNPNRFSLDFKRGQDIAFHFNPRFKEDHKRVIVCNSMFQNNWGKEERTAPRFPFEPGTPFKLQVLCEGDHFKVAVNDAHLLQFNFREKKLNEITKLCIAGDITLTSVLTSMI
# [9] = Inhibition of binding of biotinylated Erythrina crista-galli agglutinin to surface immobilized asialofetuin by solid phase assay; how it was run: as §5
# [10] = target: T1, Galectin-3; experiment: Inhibition of binding of biotinylated chicken galectin-3 to surface immobilized asialofetuin by solid phase assay; how it was run: as §5
# [11] = Inhibition of binding of biotinylated chicken galectin-8L to surface immobilized asialofetuin by solid phase assay relative to free lactose; set-up: species or system Gallus gallus; how it was run: as §5
# [12] = Inhibition of binding of biotinylated chicken galectin-8S to surface immobilized asialofetuin by solid phase assay relative to free lactose; set-up: species or system Gallus gallus; how it was run: as §4
# [13] = Inhibition of binding of biotinylated chicken galectin-8S to surface immobilized asialofetuin by solid phase assay; set-up: species or system Gallus gallus; how it was run: as §4
# [14] = target: T1, Galectin-3; experiment: Inhibition of binding of biotinylated truncated chicken galectin-3 to surface immobilized asialofetuin by solid phase assay relative to free lactose; how it was run: as §5
# [15] = Inhibition of binding of biotinylated chicken galectin-8N to surface immobilized asialofetuin by solid phase assay relative to free lactose; set-up: species or system Gallus gallus; how it was run: as §4
# [16] = Inhibition of binding of biotinylated chicken galectin-2 to surface immobilized asialofetuin by solid phase assay; set-up: species or system Gallus gallus; how it was run: as §4
# [17] = Inhibition of binding of biotinylated chicken galectin-1A to surface immobilized asialofetuin by solid phase assay relative to free lactose; set-up: species or system Gallus gallus; how it was run: as §4
# [18] = target: T1, Galectin-3; experiment: Inhibition of binding of biotinylated chicken galectin-3 to surface immobilized asialofetuin by solid phase assay relative to free lactose; how it was run: as §4
# [19] = Inhibition of binding of biotinylated Erythrina crista-galli agglutinin to surface immobilized asialofetuin by solid phase assay relative to free lactose; how it was run: as §4
# [20] = Inhibition of binding of biotinylated chicken galectin-2 to surface immobilized asialofetuin by solid phase assay relative to free lactose; set-up: species or system Gallus gallus; how it was run: as §4
# [21] = Inhibition of binding of biotinylated chicken galectin-8N to surface immobilized asialofetuin by solid phase assay; set-up: species or system Gallus gallus; how it was run: as §4
# [22] = target: T2, Beta-galactoside-binding lectin (Gallus gallus, UniProt P07583); experiment: Inhibition of binding of biotinylated chicken galectin-1B to surface immobilized asialofetuin by solid phase assay relative to free lactose; how it was run: as §4
# T2 sequence (P07583 whole entry): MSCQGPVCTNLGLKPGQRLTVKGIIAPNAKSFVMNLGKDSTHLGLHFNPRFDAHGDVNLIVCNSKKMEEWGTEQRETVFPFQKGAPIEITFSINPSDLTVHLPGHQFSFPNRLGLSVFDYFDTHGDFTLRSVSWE
# [23] = target: T2, Beta-galactoside-binding lectin; experiment: Inhibition of binding of biotinylated chicken galectin-1B to surface immobilized asialofetuin by solid phase assay; how it was run: as §4
# [24] = Inhibition of binding of biotinylated chicken galectin-8L to surface immobilized asialofetuin by solid phase assay; set-up: species or system Gallus gallus; how it was run: as §4
# [25] = target: T3, Galectin-3 (Gallus gallus) (UniProt A4GTP0); experiment: as §2; assay type: cell-based; how it was run: as §1; remark: listed apart in the source
# T3 sequence (whole entry): T1 sequence (A4GTP0 whole entry)
# [26] = target: T3, Galectin-3 (Gallus gallus); experiment: as §3; assay type: cell-based; how it was run: as §1; remark: listed apart in the source
# [27] = target: T3, Galectin-3 (Gallus gallus); conditions: CHO, 0.25 mM
Compound,inhibition [1],inhibition [3],IC50 [5],IC50 [6],relative potency [7],IC50 [8],IC50 [9],IC50 [10],IC50 [11],IC50 [12],IC50 [13],IC50 [14],relative potency [15],IC50 [16],relative potency [17],relative potency [18],relative potency [19],IC50 [21],IC50 [23],IC50 [24],further results
"LACTOSE, ANHYDROUS [listing 1 of 2 here]",39%,86%,–,–,–,–,–,–,–,–,–,–,–,–,–,–,–,–,–,–,inhibition [2]: 67%; inhibition [4]: 75%
C=CC[C@@H]1O[C@@H](C(=O)NCc2ccc(CNC(=O)[C@H]3O[C@H](CC=C)[C@H](OCc4ccccc4)[C@@H](OCc4ccccc4)[C@@H]3OCc3cn([C@@H]4O[C@H](CO)[C@@H](O[C@@H]5O[C@H](CO)[C@H](O)[C@H](O)[C@H]5O)[C@H](O)[C@H]4O)nn3)cc2)[C@H](OCc2cn([C@@H]3O[C@H](CO)[C@@H](O[C@@H]4O[C@H](CO)[C@H](O)[C@H](O)[C@H]4O)[C@H](O)[C@H]3O)nn2)[C@@H](OCc2ccccc2)[C@@H]1OCc1ccccc1,–,–,1400 µM,1300 µM,0.5,5000 µM,1300 µM,14 µM,2100 µM,600 µM,3000 µM,900 µM,4,650 µM,0.5,78.6,0.8,400 µM,460 µM,2400 µM,relative potency [20]: 9.2; relative potency [22]: 8.7
O=C(/C=C/C(=O)N[C@@H]1O[C@H](CO)[C@@H](O[C@@H]2O[C@H](CO)[C@H](O)[C@H](O)[C@H]2O)[C@H](O)[C@H]1O)N[C@@H]1O[C@H](CO)[C@@H](O[C@@H]2O[C@H](CO)[C@H](O)[C@H](O)[C@H]2O)[C@H](O)[C@H]1O,70%,89%,360 µM,550 µM,–,4200 µM,1200 µM,600 µM,–,700 µM,2500 µM,–,–,1400 µM,–,–,–,800 µM,1300 µM,4500 µM,inhibition [25]: 47%; inhibition [26]: 45%
"LACTOSE, ANHYDROUS [listing 2 of 2 here]",–,–,500 µM,600 µM,–,–,–,–,–,–,1800 µM,–,–,6000 µM,–,–,–,1600 µM,–,5000 µM,–
O=C1NCc2ccc(cc2)CNC(=O)[C@@H]2O[C@@H](C/C=C/C[C@H]3O[C@H]1[C@@H](OCc1cn([C@@H]4O[C@H](CO)[C@@H](O[C@@H]5O[C@H](CO)[C@H](O)[C@H](O)[C@H]5O)[C@H](O)[C@H]4O)nn1)[C@H](OCc1ccccc1)[C@H]3OCc1ccccc1)[C@@H](OCc1ccccc1)[C@H](OCc1ccccc1)[C@H]2OCc1cn([C@@H]2O[C@H](CO)[C@@H](O[C@@H]3O[C@H](CO)[C@H](O)[C@H](O)[C@H]3O)[C@H](O)[C@H]2O)nn1,–,88%,1600 µM,240 µM,2.5,5300 µM,800 µM,80 µM,8300 µM,4500 µM,400 µM,800 µM,5.3,700 µM,0.3,13.8,1.4,300 µM,600 µM,600 µM,relative potency [20]: 8.6; relative potency [22]: 6.7
OC[C@H]1O[C@@H](O[C@H]2[C@H](O)[C@@H](O)[C@H](n3cc(-c4ccc(-c5cn([C@@H]6O[C@H](CO)[C@@H](O[C@@H]7O[C@H](CO)[C@H](O)[C@H](O)[C@H]7O)[C@H](O)[C@H]6O)nn5)cc4)nn3)O[C@@H]2CO)[C@H](O)[C@@H](O)[C@H]1O,34%,85%,220 µM,130 µM,4.6,3100 µM,600 µM,70 µM,2800 µM,2600 µM,700 µM,1500 µM,3.2,1200 µM,2.3,15.7,1.8,500 µM,1500 µM,1800 µM,inhibition [27]: 39%; relative potency [20]: 5; relative potency [22]: 2.7; inhibition [25]: 44%

# Source: ChEMBL document CHEMBL2202999, “Synthesis of bivalent lactosides and their activity as sensors for differences between lectins in inter- and intrafamily comparisons” (Bioorg Med Chem Lett, 2012)
